Results collected from several papers.
Compare with care: the assays were run in different laboratories.
Target: Serine/threonine-protein kinase 26 (STK26, Homo sapiens, UniProt Q9P289)

read-out	mode	technique	tested at	endpoint	result	Structure (SMILES)
cell-free assay	–	competition with immobilised ligand	1 µM	remaining binding	80%	O=C1NC(c2ccccn2)Sc2ccccc21 (stereo not drawn)
cell-free assay	–	–	0.5 µM	remaining signal	98.6%	Oc1cccc(-c2nc(N3CCOCC3)c3oc4ncccc4c3n2)c1
enzyme activity	inhibitor	–	1 µM	inhibition	-2%	COc1cc2ncnc(Nc3ccc(Oc4ccccc4)cc3C)c2cc1OC
enzyme activity	inhibitor	–	0.1 µM	inhibition	9%	COc1cc(-c2cc(-c3ccc(N4CCNCC4)cc3)cnc2C)cc(OC)c1OC
cell-free assay	–	competition with immobilised ligand	1 µM	remaining binding	97%	CS(=O)(=O)c1cc(C2(NC(=O)c3cncc4c3cnn4-c3ccc(F)cc3)CC2)ccn1
thermal stability	–	DSF	10 µM	ΔTm	-0.2 °C	CCN1CCC2(CC1)NC(=O)c1c(c3ccc(Cl)c(Cl)c3n1C)C2C#N (racemic)
cell-free assay	–	competition with immobilised ligand	1 µM	remaining binding	76%	O=C(NC[C@@H]1[C@H]2CN(C(=O)OCc3cc(C(F)(F)F)cc(C(F)(F)F)c3)C[C@@H]12)c1ccc2[nH]nnc2c1
enzyme activity	inhibitor	–	0.1 µM	inhibition	1.3%	CC/C(=N\NC(=O)NCc1cccc(O)c1)c1ccc(O)c(C)c1O
enzyme activity	inhibitor	radiometric	1 µM	remaining activity	83%	COc1cc(Nc2cnc(C#N)c(O[C@H](C)CN(C)C)n2)ncc1-c1cnn(C)c1
cell-free assay	–	–	1 µM	remaining signal	100%	CN(CCCC(F)(F)F)c1nccc(-c2cnn3ncccc23)n1
enzyme activity	inhibitor	radiometric	1 µM	remaining activity	109%	Cc1cnc(NC2CCOCC2)nc1-n1cnc(C(=O)NC(CN)c2cc(F)cc(Cl)c2)c1 (stereo not drawn)
enzyme activity	inhibitor	–	10 µM	remaining activity	76%	Nc1nc(NC2CCCCC2)sc1C(=O)c1ccccc1
cell-free assay	–	competition with immobilised ligand	1 µM	remaining binding	97%	CC(=O)N1CCC(c2ccc(C(=O)NC(=N)N)cc2C(F)(F)F)CC1
enzyme activity	inhibitor	–	1 µM	inhibition	1%	COc1cc(-c2cc(-c3ccc(N4CCNCC4)cc3)cnc2N)cc(OC)c1OC
cell-free assay	inhibitor	–	20 µM	remaining signal	2.6%	Nc1ncnc2occ(-c3ccc(NC(=O)Nc4cc(C(F)(F)F)ccc4F)cc3)c12
thermal stability	–	DSF	10 µM	ΔTm	1.5 °C	Cn1c2c(Cl)c(Cl)ccc2c2cc[nH]c(=O)c21
enzyme activity	inhibitor	FRET	1 µM	inhibition	20%	CN(C)C1CCN(CC#Cc2nn(C3CCCC3)c3nc(NCc4ccccc4)ncc23)C1 (stereo not drawn)
enzyme activity	inhibitor	–	1 µM	activity vs control	75%	COc1cc(/C=C/C(=O)CC(=O)/C=C/c2ccc(O)c(OC)c2)ccc1O
cell-free assay	–	–	1 µM	remaining signal	71%	N[C@H]1CCN(c2nccc(-c3cnn4ncccc34)n2)C1
enzyme activity	inhibitor	–	1 µM	inhibition	-9%	CN1CC(Oc2cnc(C#N)cc2-c2ccn3nc(NC(=O)C4CC4)cc3c2)C1

read-out	mode	technique	tested at	endpoint	result	Structure (SMILES)
cell-free assay	–	–	1 µM	remaining signal	64%	c1cnn2ncc(-c3ccnc(N4CCC45COC5)n3)c2c1
cell-free assay	–	competition with immobilised ligand	1 µM	remaining binding	78%	CN(C(=O)c1ccccc1)c1cc(N(C)c2ccc3c(c2)CCc2ccc(C(=O)NCCN4CCOCC4)cc2C3=O)ccc1F
thermal stability	–	DSF	10 µM	ΔTm	1.9 °C	Cn1c2c(c3ccccc31)C(C#N)C(C)(C)NC2=O (stereo not drawn)
target engagement in cells	inhibitor	chemoproteomics	20 mM	inhibition	38.2%	c1ccc(CNc2nc(N3CCOc4ccccc43)nc3c2CCCC3)cc1
cell-free assay	–	–	1 µM	remaining signal	73%	C[C@H]1CCN(c2nccc(-c3cnn4ncccc34)n2)C1
thermal stability	–	DSF	10 µM	ΔTm	2.4 °C	CC1(C)NC(=O)c2[nH]c3c(Cl)c(Cl)ccc3c2C1C#N (stereo not drawn)
cell-free assay	–	–	0.5 µM	remaining signal	65.1%	N#CCCc1ccc2c(c1)-c1[nH]c3ccc([N+](=O)[O-])cc3c1CC(=O)N2
cell-free assay	–	competition with immobilised ligand	1 µM	remaining binding	100%	O=C(Nc1ccc(Oc2ccc(F)cc2)cc1)N1CCc2ncccc2[C@H]1c1ccc(F)cc1
enzyme activity	inhibitor	–	10 µM	remaining activity	57%	Nc1nc(Nc2ccccc2)sc1C(=O)c1c(F)cccc1F
enzyme activity	inhibitor	–	10 µM	remaining activity	100%	Cn1c(=O)n(-c2ccc(C(C)(C)C#N)cc2)c2c3cc(-c4cnc5ccccc5c4)ccc3ncc21
cell-free assay	–	–	1 µM	remaining signal	98%	Cc1cnn2ncc(-c3ccnc(N(C)C)n3)c2c1
enzyme activity	inhibitor	radiometric	1 µM	activity vs control	96%	FC(F)(F)Oc1cccc(-c2cnc3ccc(-c4ccncc4)nn23)c1
cell-free assay	–	–	1 µM	remaining signal	86%	COc1ccnn2ncc(-c3ccnc(N(C)C)n3)c12
cell-free assay	–	–	0.5 µM	remaining signal	99%	O=C1NC(=O)c2cc(Nc3ccc(F)cc3)c(Nc3ccc(F)cc3)cc21
enzyme activity	inhibitor	–	0.1 µM	activity vs control	107%	Cc1cc(NC(=O)c2cccc3cc(-c4cccc5[nH]nc(N)c45)ccc23)ccc1F
cell-free assay	–	competition with immobilised ligand	1 µM	remaining binding	74%	Cc1noc([C@H]2C[C@@H](c3ccc(C(F)(F)F)cc3)CN(C(=O)N3CCS(=O)(=O)C3)C2)n1
enzyme activity	inhibitor	radiometric	1 µM	remaining activity	98%	CC(C)(C)c1nc2c(s1)c1nc(N)ncc1c1ccc(NS(=O)(=O)c3c(F)cccc3F)c(F)c12
cell-free assay	–	competition with immobilised ligand	1 µM	remaining binding	72%	O=C(NS(=O)(=O)c1ccc(NCC2CCOCC2)c([N+](=O)[O-])c1)c1ccc(N2CCN(Cc3ccc(C(F)(F)F)cc3-c3ccc(Cl)cc3)CC2)cc1Oc1cnc2[nH]ccc2c1
enzyme activity	inhibitor	–	10 µM	remaining activity	72.4%	Cc1sc(C(=O)NC2COC2)cc1-n1cc(NC(=O)Nc2c(F)cccc2Cl)cn1
